From paper PMC3749563 (British Journal of Cancer, 2013)

Assays:
[1] = single agent, 3 consecutive days per week schedule; ref Tolcher et al, 2012; cited from earlier work
[2] = tested on: α1-acid glycoprotein and albumin; settings: ref Wu et al, 2012; cited from earlier work
γ-secretase = settings: ref Luistro et al, 2009; cited from earlier work
[3] = Dose-limiting toxicities and recommended phase II dose; type: in vivo, human; settings: cediranib daily, in combination with RO4929097; highest dose level completed
[4] = tested on: circulating VEGF-A, VEGF-C, SDF-1; assay: Circulating biomarker evaluation; type: in vivo, human; settings: after dosing with cediranib (with RO4929097), cycle 1
In short: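 Patients with advanced solid tumours. Blood was drawn before dosing on cycle 1 day 1, cycle 1 day 22 and cycle 2 day 1. Plasma VEGF-A, VEGF-B, VEGF-C, bFGF, SDF-1-alpha, IL-6 and IL-8 were measured by commercial ELISA kits following the manufacturer's protocol. Samples were run in duplicate, with a triplicate if values differed by more than 15%. Results were discarded unless at least two agreed within 15%.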

[5] = tested on: VEGF receptors (VEGFR-1, VEGFR-2 and VEGFR-3), and c-Kit; settings: ref Wedge et al, 2005; cited from earlier work

Structure (SMILES)	Daily dose at which reversible CYP3A4 autoinduction was detected [1]	Plasma protein binding [2]	γ-Secretase inhibition (γ-secretase)	Recommended phase II dose (RP2D) [3] [mg]	Change of circulating SDF-1 [4]	Change of circulating VEGF-A [4]	Change of circulating VEGF-C [4]	Inhibition of VEGF signalling [5]
CC(C)(C(=O)NCC(F)(F)C(F)(F)F)C(=O)N[C@@H]1C(=O)Nc2ccccc2-c2ccccc21 [RO4929097]	above 24 mg	highly bound	potent and selective					
COc1cc2c(Oc3ccc4[nH]c(C)cc4c3F)ncnc2cc1OCCCN1CCCC1 [cediranib]				30	Increases	Increases	Increases	highly potent inhibitor
